In ChEMBL document CHEMBL1156074, “Diazo transfer-click reaction route to new, lipophilic teicoplanin and ristocetin aglycon derivatives with high antibacterial and anti-influenza virus activity: an aggregation and receptor binding study” (J Med Chem, 2009):
Values after ≈ are worked out from the molar mass of the structure shown. Active and inactive are the calls of the source.

How the values were obtained:
Influenza B virus [1] = assay: Antiviral activity against Influenza B virus (B/Hong Kong/5/72) assessed as inhibition of virus-induced cytopathic effect at highest concentration by cell-based assay; format: functional; details: B/Hong Kong/05/1972
Method in brief: (§1)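 Virus-induced cytopathic effect is scored visually in infected cell cultures. EC50 is defined as the compound concentration producing 50% inhibition of the CPE. A compound is recorded as not active when there is no inhibition at the highest concentration tested or at a subtoxic concentration.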

Influenza B virus [2] = assay: Antiviral activity against Influenza B virus (B/Hong Kong/5/72) assessed as cell viability at subtoxic concentration by cell-based MTS assay; format: functional; details: B/Hong Kong/05/1972
[3] = Octanol-aqueous buffer partition coefficient, log P at pH 7 by shake-flask method; format: physicochemical
Influenza A virus [4] = assay: Antiviral activity against Influenza A virus (A/Puerto Rico/8/34(H1N1)) assessed as cell viability by cell-based MTS assay; format: functional, organism-based; details: A/Puerto Rico/8/1934(H1N1)
Method in brief: (§2)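 Cell-based influenza assay. The read-out is cell viability by the colorimetric formazan-based MTS assay. EC50 is the concentration giving 50% inhibition of the virus-induced cytopathic effect.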

H3N2 subtype [5] = assay: Antiviral activity against Influenza A virus (A/Hong Kong/7/87(H3N2)) assessed as inhibition of virus-induced cytopathic effect by cell-based assay; format: functional, organism-based; details: A/Hong Kong/7/1987(H3N2); method in brief: as §1
H3N2 subtype [6] = assay: Antiviral activity against Influenza A virus (A/Hong Kong/7/87(H3N2)) assessed as cell viability by cell-based MTS assay; format: functional, organism-based; details: A/Hong Kong/7/1987(H3N2); method in brief: as §2
Influenza A virus [7] = assay: Antiviral activity against Influenza A virus (A/Puerto Rico/8/34(H1N1)) assessed as inhibition of virus-induced cytopathic effect by cell-based assay; format: functional, organism-based, A/Puerto Rico/8/1934(H1N1); method in brief: as §1
Influenza B virus [8] = assay: Antiviral activity against Influenza B virus (B/Hong Kong/5/72) assessed as cell viability by cell-based MTS assay; format: functional; details: B/Hong Kong/05/1972; method in brief: as §2
Influenza B virus [9] = assay: Antiviral activity against Influenza B virus (B/Hong Kong/5/72) assessed as inhibition of virus-induced cytopathic effect by cell-based assay; format: functional; details: B/Hong Kong/05/1972; method in brief: as §1
Bacillus subtilis [10] = assay: Antibacterial activity against Bacillus subtilis ATCC 6633 after 18 hrs by broth microdilution method; format: functional; details: ATCC 6633, 18 h
[11] = tested on: Staphylococcus epidermidis; assay: Antibacterial activity against Staphylococcus epidermidis after 18 hrs by broth microdilution method; format: functional
Enterococcus faecalis [12] = assay: Bactericidal activity against vancomycin and teicoplanin-sensitive Enterococcus faecalis ATCC 29212 after overnight incubation; format: functional
Enterococcus faecalis [13] = assay: Bactericidal activity against vancomycin and teicoplanin-resistant Enterococcus faecalis 15376 harboring vanA gene after overnight incubation; format: functional
Staphylococcus aureus [14] = assay: Antibacterial activity against methicillin-sensitive Staphylococcus aureus ATCC 29213 after 18 hrs by broth microdilution method; format: functional; details: ATCC 29213, 18 h
[15] = tested on: Staphylococcus epidermidis; assay: Bactericidal activity against Staphylococcus epidermidis after overnight incubation; format: functional
Enterococcus faecalis [16] = assay: Antibacterial activity against vancomycin and teicoplanin-resistant Enterococcus faecalis 15376 harboring vanA gene after 18 hrs by broth microdilution method; format: functional; details: Enterococcus faecalis, 15376, 18 h
[17] = tested on: Staphylococcus epidermidis; assay: Antibacterial activity against biofilm of Staphylococcus epidermidis ATCC 35984 after 18 hrs by broth microdilution method; format: functional; details: RP62A
H3N2 subtype [18] = assay: Antiviral activity against Influenza A virus (A/Hong Kong/7/87(H3N2)) assessed as cell viability at subtoxic concentration by cell-based MTS assay; format: functional, organism-based; details: A/Hong Kong/7/1987(H3N2)
Staphylococcus aureus [19] = assay: Bactericidal activity against methicillin-sensitive Staphylococcus aureus ATCC 29213 after overnight incubation; format: functional
H3N2 subtype [20] = assay: Antiviral activity against Influenza A virus (A/Hong Kong/7/87(H3N2)) assessed as inhibition of virus-induced cytopathic effect at highest concentration by cell-based assay; format: functional, organism-based; details: A/Hong Kong/7/1987(H3N2); method in brief: as §1
Staphylococcus aureus [21] = assay: Bactericidal activity against methicillin-sensitive Staphylococcus aureus ATCC 33591 after overnight incubation; format: functional
Influenza A virus [22] = assay: Antiviral activity against Influenza A virus (A/Puerto Rico/8/34(H1N1)) assessed as inhibition of virus-induced cytopathic effect at highest concentration by cell-based assay; format: functional, organism-based; details: A/Puerto Rico/8/1934(H1N1); method in brief: as §1
Bacillus subtilis [23] = assay: Bactericidal activity against Bacillus subtilis ATCC 6633 after overnight incubation; format: functional
Enterococcus faecalis [24] = assay: Antibacterial activity against vancomycin-resistant and teicoplanin-sensitive Enterococcus faecalis ATCC 51299 harboring vanB gene after 18 hrs by broth microdilution method; format: functional; details: ATCC 51299, 18 h
Enterococcus faecalis [25] = assay: Antibacterial activity against vancomycin and teicoplanin-sensitive Enterococcus faecalis ATCC 29212 after 18 hrs by broth microdilution method; format: functional; details: ATCC 29212, 18 h
Enterococcus faecalis [26] = assay: Bactericidal activity against vancomycin-resistant and teicoplanin-sensitive Enterococcus faecalis ATCC 51299 harboring vanB gene after overnight incubation; format: functional
[27] = tested on: Staphylococcus epidermidis; assay: Bactericidal activity against biofilm of Staphylococcus epidermidis ATCC 35984 after overnight incubation; format: functional; details: RP62A
Staphylococcus aureus [28] = assay: Antibacterial activity against methicillin-sensitive Staphylococcus aureus ATCC 33591 after 18 hrs by broth microdilution method; format: functional; details: ATCC 33591, 18 h
Influenza A virus [29] = assay: Antiviral activity against Influenza A virus (A/Puerto Rico/8/34(H1N1)) assessed as cell viability at subtoxic concentration by cell-based MTS assay; format: functional, organism-based; details: A/Puerto Rico/8/1934(H1N1)
Enterococcus = assay: Antibacterial activity against vancomycin and teicoplanin-resistant Enterococcus harboring vanA resistance gene; format: functional
[30] = Influenza A virus, A/Puerto Rico/8/1934(H1N1)

## COC(=O)[C@@H]1NC(=O)[C@H]2NC(=O)[C@H](NC(=O)[C@@H]3NC(=O)[C@H]4NC(=O)[C@H](NC(=O)[C@H](N=[N+]=[N-])c5ccc(O)c(c5)Oc5cc4cc(O)c5C)[C@H](O)c4ccc(cc4)Oc4cc3cc(c4O)Oc3ccc(cc3)[C@H]2O)c2ccc(O)c(c2)-c2c(O)cc(O)cc21
Influenza B virus [1]
  inhibition: inactive
Influenza B virus [2]
  inhibition: inactive
[3]
  logD: 0.29

## COC(=O)[C@H]1NC(=O)[C@H]2NC(=O)[C@H](NC(=O)[C@@H]3NC(=O)[C@H]4NC(=O)[C@H](NC(=O)[C@H](N=[N+]=[N-])c5ccc(O)c(c5)Oc5cc4cc(O)c5C)[C@H](O)c4ccc(cc4)Oc4cc3cc(c4O)Oc3ccc(cc3)[C@H]2O)c2ccc(O)c(c2)-c2c(O)cc(O)cc21
Influenza A virus [4]
  EC50: 8.8 µM
H3N2 subtype [5]
  EC50: 20 µM
H3N2 subtype [6]
  EC50: 9.2 µM
Influenza A virus [7]; [30]
  EC50: 9 µM

## NC(=O)c1ncn([C@@H]2O[C@H](CO)[C@@H](O)[C@H]2O)n1 [RIBAVIRIN]
Influenza A virus [4]
  EC50: 9.7 µM
H3N2 subtype [5]
  EC50: 9 µM
Influenza B virus [8]
  EC50: 3.6 µM
Influenza B virus [9]
  EC50: 9 µM
H3N2 subtype [6]
  EC50: 6 µM
Influenza A virus [7]
  EC50: 9 µM

## CC(N)C12CC3CC(CC(C3)C1)C2 (configuration not stated) [RIMANTADINE]
Influenza A virus [4]
  EC50: 13 µM
H3N2 subtype [5]
  EC50: 0.1 µM
Influenza B virus [1]
  inhibition: inactive
H3N2 subtype [6]
  EC50: 0.2 µM
Influenza A virus [7]; [30]
  EC50: 10 µM
Influenza B virus [2]
  inhibition: inactive

## CCCCCCCCCCOCc1cn([C@H]2C(=O)N[C@@H]3Cc4ccc(c(Cl)c4)Oc4cc5cc(c4O)Oc4ccc(cc4Cl)[C@@H](O[C@@H]4O[C@H](CO)[C@@H](O)[C@H](O)[C@H]4NC(C)=O)[C@@H]4NC(=O)[C@H](NC(=O)[C@@H]5NC(=O)[C@@H](NC3=O)c3cc(O)cc(c3)Oc3cc2ccc3O)c2ccc(O)c(c2)-c2c(O)cc(O)cc2[C@H](C(=O)OC)NC4=O)nn1
Bacillus subtilis [10]
  MIC: 2 mg/L (≈ 1.22 µM)
[11]
  MIC: 1 mg/L (≈ 0.61 µM)
Enterococcus faecalis [12]
  MBC: 256 mg/L (≈ 156 µM)
Enterococcus faecalis [13]
  MBC: 256 mg/L (≈ 156 µM)
Staphylococcus aureus [14]
  MIC: 1 mg/L (≈ 0.61 µM)
[15]
  MBC: 1 mg/L (≈ 0.61 µM)
Enterococcus faecalis [16]
  MIC: 2 mg/L (≈ 1.22 µM)
[17]
  MIC: 1 mg/L (≈ 0.61 µM)
H3N2 subtype [18]
  inhibition: inactive
Staphylococcus aureus [19]
  MBC: 1 mg/L (≈ 0.61 µM)
H3N2 subtype [20]
  inhibition: inactive
Influenza B virus [1]
  inhibition: inactive
Staphylococcus aureus [21]
  MBC: 0.5 mg/L (≈ 0.305 µM)
Influenza A virus [22]
  inhibition: inactive
Influenza B virus [2]
  inhibition: inactive
Bacillus subtilis [23]
  MBC: 4 mg/L (≈ 2.44 µM)
Enterococcus faecalis [24]
  MIC: 2 mg/L (≈ 1.22 µM)
Enterococcus faecalis [25]
  MIC: 2 mg/L (≈ 1.22 µM)
Enterococcus faecalis [26]
  MBC: 128 mg/L (≈ 78.1 µM)
[27]
  MBC: 1 mg/L (≈ 0.61 µM)
Staphylococcus aureus [28]
  MIC: 0.5 mg/L (≈ 0.305 µM)
Influenza A virus [29]
  inhibition: inactive

## NC12CC3CC(CC(C3)C1)C2 [AMANTADINE]
Influenza A virus [4]
  EC50: 35 µM
H3N2 subtype [5]
  EC50: 0.8 µM
Influenza B virus [1]
  inhibition: inactive
H3N2 subtype [6]
  EC50: 0.4 µM
Influenza A virus [7]; [30]
  EC50: 45 µM
Influenza B virus [2]
  inhibition: inactive

## CN[C@H](CC(C)C)C(=O)N[C@H]1C(=O)N[C@@H](CC(N)=O)C(=O)N[C@H]2C(=O)N[C@H]3C(=O)N[C@H](C(=O)N[C@H](C(=O)O)c4cc(O)cc(O)c4-c4cc3ccc4O)[C@H](O[C@H]3C[C@](C)(N)[C@@H](O)[C@H](C)O3)c3ccc(c(Cl)c3)Oc3cc2cc(c3O[C@@H]2O[C@H](CO)[C@@H](O)[C@H](O)[C@H]2O[C@H]2C[C@](C)(NCc3ccc(-c4ccc(Cl)cc4)cc3)[C@@H](O)[C@H](C)O2)Oc2ccc(cc2Cl)[C@H]1O [ORITAVANCIN]
Enterococcus
  MIC: < 1 mg/L

## CCCCCCCCCCOCc1cn([C@H]2C(=O)N[C@H]3C(=O)N[C@H](C(=O)N[C@H]4C(=O)N[C@H]5C(=O)N[C@H](C(=O)N[C@@H](C(=O)OC)c6cc(O)cc(O)c6-c6cc5ccc6O)[C@H](O)c5ccc(cc5)Oc5cc4cc(c5O)Oc4ccc(cc4)[C@H]3O)c3cc(O)c(C)c(c3)Oc3cc2ccc3O)nn1
Bacillus subtilis [10]
  MIC: > 256 mg/L
[11]
  MIC: > 256 mg/L
Staphylococcus aureus [14]
  MIC: > 256 mg/L
Enterococcus faecalis [16]
  MIC: > 256 mg/L
Influenza A virus [4]
  EC50: 0.1 µM
H3N2 subtype [5]
  EC50: 0.2 µM
[17]
  MIC: > 256 mg/L
Influenza B virus [8]
  EC50: 0.2 µM
Influenza B virus [9]
  EC50: 0.2 µM
H3N2 subtype [6]
  EC50: 0.5 µM
Influenza A virus [7]; [30]
  EC50: 0.1 µM
Enterococcus faecalis [24]
  MIC: > 256 mg/L
Enterococcus faecalis [25]
  MIC: > 256 mg/L
Staphylococcus aureus [28]
  MIC: > 256 mg/L
